Rev-erbA mod – modulators of Rev-erb alpha DNA binding, primary screen, biochemical, FITC-DNA, fluorescence polarization, uHTS; Nuclear receptor subfamily 1 group D member 1 (Homo sapiens), P20393; Rev-erbα–FITC-DNA binding, 90 min; activity, % at 10 µM; 370,000 compounds, 0.79% hits; AID 1259318, 2017;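 active = activity above about 14%, limit read from the data; passing the limit was not always enough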
Target sequence (P20393 whole entry, looked up): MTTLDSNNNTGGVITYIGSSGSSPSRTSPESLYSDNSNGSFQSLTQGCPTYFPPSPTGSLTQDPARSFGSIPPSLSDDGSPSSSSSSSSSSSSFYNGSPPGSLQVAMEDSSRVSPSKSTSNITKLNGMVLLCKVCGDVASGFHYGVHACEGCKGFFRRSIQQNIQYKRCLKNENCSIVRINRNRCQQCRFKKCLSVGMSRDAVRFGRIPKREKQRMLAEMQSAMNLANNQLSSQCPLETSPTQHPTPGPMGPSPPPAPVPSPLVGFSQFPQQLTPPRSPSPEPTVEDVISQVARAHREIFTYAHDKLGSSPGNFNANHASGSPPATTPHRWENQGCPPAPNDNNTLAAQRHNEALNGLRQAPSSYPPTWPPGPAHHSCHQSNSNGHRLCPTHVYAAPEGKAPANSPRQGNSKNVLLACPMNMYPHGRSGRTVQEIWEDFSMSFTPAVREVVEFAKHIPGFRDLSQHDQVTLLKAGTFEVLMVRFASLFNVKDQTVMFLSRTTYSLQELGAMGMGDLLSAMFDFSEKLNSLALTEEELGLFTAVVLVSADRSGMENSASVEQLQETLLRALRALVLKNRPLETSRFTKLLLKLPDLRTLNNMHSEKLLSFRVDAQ
MIN6 prolif – inducers of MIN6 beta-cell proliferation, primary screen, ATP luminescence, uHTS; 330,000 compounds, 0.29% hits; proliferation, % at 10 µM; AID 2380, 2010; MIN6 cells proliferation, ATPlite luminescence, 48 h; cells starved in 0.2% serum; 100% = growth in 10% serum;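 active = compounds whose signal lies at least 3.5 SD above the mean of all wells on their plate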
hiPSC survival – enhancers of single-cell hiPSC survival, primary screen, ATPlite luminescence; 100% = ROCK inhibitor wells, 0% = DMSO; survival enhancement, % at 20 µM; AID 602274, 2012; 360,000 compounds, 0.044% hits; in the data active = survival enhancement above about 18%;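 also: cells exposed to compounds for 16 hours before the ATP read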
TAG inh – inhibitors of triacylglycerol accumulation, primary screen, cell-based, uHTS, fluorescence, H9c2 | AID 651582, 2012 | H9c2 cells, Nile Red lipid (TAG) fluorescence; cells loaded with 200 µM oleic acid | inhibition, % at 12.5 µM | 230,000 compounds, 0.66% hits;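 active = pattern-corrected inhibition of lipid staining of at least 50% with the nuclear-stain viability signal not falling by more than 50%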
T cruzi inh – inhibitors of intracellular T. cruzi growth, primary screen, luminescence, NIH3T3 host cells | T. cruzi beta-gal in NIH3T3, 90 h | inhibition, % (no concentration beside the values) | 300,000 compounds, 1.4% hits | AID 1885, 2009;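 active = mean inhibition across valid replicates above about 55%, limit read from the data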;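 also: signal also drops with host cell toxicity which is not excluded here; higher percent means less beta-gal luminescence so fewer parasites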
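Material: NIH/3T3 host cells with β-galactosidase reporter T. cruzi; Input: 5,000 host fibroblasts per well; Medium: DMEM, 2% fetal bovine serum; Compound: 50 nL DMSO compound solution per well; Schedule: 3 h host attachment, then at least 90 h co-culture; Detection: luminescent β-galactosidase signal after 60 min lysis.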
PG9 binder – binders of HIV-1 gp120 antibody PG9, primary screen, biochemical, TR-FRET. TR-FRET gp120-PG9 antibody binding. inhibition, % at 6.7 µM. 360,000 compounds, 0.43% hits. AID 624416, 2012; in the data active = inhibition above about 8.5%
Hits are given with their value; - = inactive; . = no result given. An excerpt weighted towards active compounds, which were near 2.9% of everything screened.

SMILES | Rev-erbA mod | MIN6 prolif | hiPSC survival | TAG inh | T cruzi inh | PG9 binder
NC(N)=N/N=C/c1ccc(OCc2ccccc2Cl)cc1 | - | - | - | . | 69 | -
O=C(CCl)N(C/C=C/c1ccccc1)c1ccc2c(c1)OCCO2 | - | - | - | 52 | 93 | -
CCc1nc2cc(Cl)c(Cl)cc2nc1CC | - | - | - | - | - | -
O=C(Cc1cccs1)N/N=C\c1ccc([N+](=O)[O-])s1 | - | - | - | - | 84 | -
CN(C)CCCN(C(=O)c1ccco1)c1nc2cc3c(cc2s1)OCO3 | - | - | - | - | 57 | -
Cc1c(C#N)c(NC(=O)CCl)n(Cc2cccs2)c1C | - | - | - | - | 61 | -
COc1cc(CNCCN2CCOCC2)ccc1OCc1ccc(Cl)cc1 | - | - | - | - | - | -
Cc1cnc(C(=O)OC(C)C(=O)Nc2ccccc2-c2ccccc2)cn1 (centres undefined) | - | - | - | - | - | -
Cc1nn(Cc2ccc(Cl)c(Cl)c2)c(C)c1NC(=O)c1cn(-c2ccccc2)nc1-c1ccccc1 | - | - | - | - | 61 | -
COc1cc(C(=O)Nc2nc(-c3ccc(C)cc3)cs2)ccc1OCC(=O)N1CCOCC1 | - | - | - | . | 55 | -
COc1ccc(/C=C/C(=O)c2cc(F)ccc2OC(=O)c2ccccc2OC)cc1OC | - | . | - | 56 | - | -
COc1ccc(N2CCN(C(=O)CCCN3C(=O)c4cccc5cccc(c45)C3=O)CC2)cc1 | - | - | - | - | 75 | -
COc1ccc(-c2nc(C#N)c(NCc3cccnc3)o2)cc1OC | - | - | - | - | 64 | -
CCOc1ccc(CN2CCN(Cc3nc(C(C)C)cs3)CC2CCO)cc1 (centres undefined) | - | - | . | . | 58 | -
O=C(OCCCCSc1nnc(-c2cccc3ccccc23)o1)c1ccc(F)cc1 | - | . | . | . | . | .
CCn1c(SCC(=O)c2ccccc2)nc2sc3c(c2c1=O)CCN(C)C3 | - | - | - | - | 64 | -
CCOc1ccccc1NC(=O)c1cc(-c2ccncc2)nc2c(Cl)cccc12 | - | . | - | - | 57 | -
COCc1c(Br)c(C)nc(OCC(=O)N/N=C/c2cc(C)n(-c3ccc([N+](=O)[O-])cc3)c2C)c1C#N | - | - | - | - | 63 | -
C=C(C)CSc1nc2sc3c(c2c(=O)n1C1CCCCC1)CCN(C)C3 | - | - | - | - | 59 | -
O=C1CCCN1CCC1CCN(C(=O)Nc2ccccc2)CC1 | - | - | - | . | - | .
O=[N+]([O-])c1cccnc1S(=O)(=O)c1ccccc1 | - | - | - | . | 68.2 | -
COCc1cc(C)nc(SCC(=O)Nc2cc(C(F)(F)F)ccc2N2CCOCC2)c1C#N | - | - | - | - | 67 | -
CC(C)OC(=O)c1sc2nc(-c3ccccc3)ccc2c1N | - | - | - | . | - | -
CCCCCCCCCCOC(=O)Cn1c(COc2cccc(C)c2)[n+](C)c2ccccc21 | - | - | - | . | 58 | -
COc1ccccc1Nc1nc(N)nc(CCl)n1 | - | - | - | - | - | -
SMILES | Rev-erbA mod | MIN6 prolif | hiPSC survival | TAG inh | T cruzi inh | PG9 binder
Cc1[nH]c2ccccc2c1C(=O)C(C)OC(=O)c1ccc(NC(=O)CC#N)cc1 (centres undefined) | - | - | - | - | - | -
COc1ccc(N2CCN(c3nc(Nc4ccc(C)c(F)c4)nc(N4CCCC4)n3)CC2)cc1 | - | - | - | - | 67.5 | -
COc1ccc2nc(NC(=O)C3CCCN(S(=O)(=O)c4cccc5nonc45)C3)sc2c1 (centres undefined) | - | - | - | - | - | -
COc1ccc(/C=N/Nc2nc(N3CCCC3)nc(N3CCCC3)n2)cc1 | - | . | - | . | - | -
Cc1ccc(N2C(=O)CC(N3CCN(S(=O)(=O)c4ccccc4)CC3)C2=O)c(C)c1 (centres undefined) | - | - | - | - | - | -
COc1cccc(CC2(CO)CCCN(Cc3sc(N4CCCC4)nc3Cl)C2)c1 (centres undefined) | - | - | - | - | 55 | -
CC(C)(C)c1ccc(/C=C(\c2nc3ccccc3[nH]2)S(=O)(=O)c2ccccc2)cc1 | . | - | - | - | 56.5 | .
Cc1ccc(Nc2nc(-c3cccnc3)nc3ccccc23)cc1 | - | - | - | - | - | -
O=C(CSc1ccc(Cl)cc1)NNC(=O)c1ccncc1 | - | - | - | - | . | -
COc1ccc(CN2CCN(Cc3cccc4nonc34)CC2CCO)c(C)c1C (centres undefined) | - | - | - | - | 66 | -
O=C(c1ccc([N+](=O)[O-])s1)N1CCN(c2ccccc2)CC1 | - | - | - | . | 69 | -
COc1ccccc1C(=O)Nc1cc(C)c(OCC(=O)N2CCOCC2)c(C)c1 | - | - | - | - | - | -
COc1cccc(CN(C)CC(=O)Nc2cccc(S(=O)(=O)N(C)c3ccccc3)c2)c1OC | - | . | - | - | . | -
CCn1c2ccccc2c2cc(N)ccc21 | - | - | - | . | - | -
O=C(CSc1nnc(-c2ccccc2F)n1C1CC1)NC(=O)c1cccc([N+](=O)[O-])c1 | - | - | - | . | - | -
CC(C)NC(=O)c1cc2c(-c3ccc(Cl)cc3)nn(C)c2s1 | - | - | - | - | - | -
COc1ccc([N+](=O)[O-])c(S(=O)(=O)c2ccccc2)n1 | - | - | - | - | - | -
CC1CCCCN1C(=O)COC(=O)c1ccc2c(c1)C(=O)N(Cc1ccco1)C2=O (centres undefined) | - | - | - | - | . | -
Nc1cccnc1Sc1cccc(Cl)c1 | - | - | - | - | - | -
COc1cc2c3nnc(-c4ccc(F)cc4)c-3cn(Cc3ccc(C)cc3)c2cc1OC | - | - | - | - | - | -
CCC(C)NC(=O)Cc1ccc(-c2ccccc2)cc1 (centres undefined) | - | - | - | . | 62 | -
Cc1nc(N2CCN(Cc3ccccc3)CC2)nc2c1C(=O)CC(C)C2 (centres undefined) | - | - | - | - | 71 | -
O=C(NNC1=Nc2cccc3cccc1c23)c1ccc(Br)cc1 | - | . | - | . | 62 | -
CCN1CCN(c2ccc(S(=O)(=O)N3CCCCC3)cc2NC(=O)C(C)Oc2ccc(F)cc2)CC1 (centres undefined) | - | - | - | - | - | -
CCCc1ccc(OCc2ccc(C(=O)NN)o2)c(OC)c1 | - | - | - | . | - | -
C=CC[n+]1c(/C=C2\C=Cc3cc(C)ccc3N2CC)ccc2ccccc21 | - | - | - | - | 66 | -
Nc1nnc(CSCc2ccc(Cl)cc2)s1 | - | - | - | . | - | -
CN(C)CCCNC(=O)CCc1ncc(C(F)(F)F)cc1Cl | - | - | - | - | - | -
Cc1ccccc1-n1cnc2cc(NCc3cccs3)ccc21 | - | - | - | . | - | -

Assay outcomes as filed in PubChem BioAssay.
